This is an account of results in ChEMBL document CHEMBL1139824, “Optimization of a pyrazoloquinolinone class of Chk1 kinase inhibitors” (Bioorg Med Chem Lett, 2007).

In test [1] the target is T1, Serine/threonine-protein kinase Chk1 (Homo sapiens, UniProt O14757).
T1 sequence (O14757 whole entry): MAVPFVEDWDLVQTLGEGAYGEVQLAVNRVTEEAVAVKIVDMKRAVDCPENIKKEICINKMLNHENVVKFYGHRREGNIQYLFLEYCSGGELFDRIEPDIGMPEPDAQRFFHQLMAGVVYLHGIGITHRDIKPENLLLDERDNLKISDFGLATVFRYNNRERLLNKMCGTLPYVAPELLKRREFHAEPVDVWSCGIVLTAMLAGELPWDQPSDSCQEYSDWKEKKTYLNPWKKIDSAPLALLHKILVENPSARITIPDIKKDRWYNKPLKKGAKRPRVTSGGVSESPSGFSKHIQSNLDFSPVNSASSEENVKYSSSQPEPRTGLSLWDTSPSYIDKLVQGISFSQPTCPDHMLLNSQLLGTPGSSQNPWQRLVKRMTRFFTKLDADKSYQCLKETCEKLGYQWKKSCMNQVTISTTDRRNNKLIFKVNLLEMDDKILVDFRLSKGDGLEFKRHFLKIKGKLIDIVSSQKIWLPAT
Put plainly: Inhibition of Chk1 by fluorescence assay.

In the next test the test system is NCI-H1299. Description: Inhibition of camptothecin-induced cell cycle arrest in NCI-H1299 cells after 8 hrs. It is filed as functional, cell-based. To be noted: Homo sapiens, NCI-H1299, 8 h. Summed up: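 NCI-H1299 lung carcinoma cells held 16 h in camptothecin to arrest, then exposed to inhibitor a further 8 h. Escape into mitosis scored by mitosis-specific nucleolin phosphorylation, quantified with an antibody-coated bead-based assay.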

A word on the IC50: it is the concentration that inhibits the measured activity by half. A high value points to lower potency. What is called EC50 is the concentration at which the effect is half-maximal.

Turning to `Cc1[nH]nc2c1c(=O)n(CCN)c1ccc(Cl)cc21`, in test [1], inhibition was half-maximal at 36 nM (IC50). This compound registered an EC50 in the test on NCI-H1299 of 980 nM. For `CCn1c(=O)c2c(C)[nH]nc2c2cc3c(cc21)CN(S(=O)(=O)CCN)CC3` the same measures were 10 nM and more than 10000 nM. On to `Cc1[nH]nc2c1c(=O)[nH]c1ccc(Cl)cc12`, for which half-maximal inhibition in test [1] (IC50) was put at 40 nM. Further, in the test with NCI-H1299, the EC50 was 2980 nM. With `Cc1[nH]nc2c1c(=O)[nH]c1cc(Cl)ccc12`, the IC50 in test [1] stood at 1980 nM. In the case of `Cc1[nH]nc2c1c(=O)[nH]c1cc3ccccc3cc12`, inhibition in test [1] was half-maximal at 29 nM (IC50). In addition, the EC50 in the test with NCI-H1299 turned out to be 710 nM. `Cc1[nH]nc2c1c(OCCCN)nc1ccc(Cl)cc12`: the IC50 in test [1] is 64 nM. In the test on NCI-H1299, this compound yielded an EC50 of 10200 nM. For `Cc1[nH]nc2c1c(=O)[nH]c1cccc(Cl)c12`, 28900 nM corresponded to half-maximal inhibition in test [1] (IC50). In the case of `Cc1[nH]nc2c1c(=O)[nH]c1ccccc12`, the IC50 in test [1] came to 1370 nM. This IC50 is about 21-fold lower than that of the compound before. Same read-out and setting: the result for `Cc1[nH]nc2c1c(OCCN)nc1ccc(Cl)cc12` reads 850 nM. In the case of `Cc1[nH]nc2c1c(=O)n(CCCCN)c1ccc(Cl)cc21`, the IC50 in test [1] came to 20 nM. For the same compound, it took 1010 nM to reach a half-maximal effect with NCI-H1299 (EC50). In test [1], `Cc1[nH]nc2c1c(=O)n(C[C@@H](F)CN)c1cc(C3CCCCC3)c(C3CCCCC3)cc21` registered an IC50 of 3.2 nM. In the test on NCI-H1299, the EC50 is 83 nM. `Cc1[nH]nc2c1c(=O)[nH]c1c(/C=C/CN)c(C3CCCCC3)c(C3CCCCC3)cc12` came in with an IC50 in test [1] of 58 nM. In other words, the double-digit nanomolar range. Compound `CCn1c(=O)c2c(C)[nH]nc2c2cc3c(cc21)CN(C(=O)NCCN)CC3` registered an IC50 in test [1] of 12 nM. Moreover, the EC50 in the test with NCI-H1299 was more than 10000 nM. For `Cc1[nH]nc2c1c(=O)n(CCCN)c1ccc(Cl)cc21` the same measures were 1.2 nM and 160 nM. Compound `CCn1c(=O)c2c(C)[nH]nc2c2cc3c(cc21)CN(C(=O)CN)CC3` returned an IC50 in test [1] of 18 nM. The EC50 in the test on NCI-H1299 is more than 10000 nM. Regarding `CC(=O)Nc1ccc2[nH]c(=O)c3c(C)[nH]nc3c2c1`, the midpoint of inhibition in test [1], the IC50, lay at 7080 nM. On the same count and under the same terms, for `Cc1ccc2[nH]c(=O)c3c(C)[nH]nc3c2c1` the value was 230 nM; for `Cc1cccc2c1[nH]c(=O)c1c(C)[nH]nc12`, 1490 nM. The compound `Cc1[nH]nc2c1c(NCCCN)nc1ccc(Cl)cc12` showed an IC50 in test [1] of 220 nM.

In test [1], `Cc1[nH]nc2c1c(=O)[nH]c1cc3c(cc12)CCCC3` had an IC50 of 130 nM. This compound also displayed an EC50 with NCI-H1299 of 1210 nM. In test [1], `Cc1[nH]nc2c1c(=O)[nH]c1cccc(C)c12` yielded an IC50 of more than 100000 nM. Still for that read-out and setting: the result for `Cc1[nH]nc2c1c(=O)[nH]c1c(CCCN)c(C3CCCCC3)c(C3CCCCC3)cc12` reads 290 nM. Same read-out and setting: for `Cc1[nH]nc2c1c(NCCN)nc1ccc(Cl)cc12` the value was 60 nM. With `Cc1[nH]nc2c1c(=O)n(C[C@H](F)CN)c1cc(C3CCCCC3)c(C3CCCCC3)cc21`, the IC50 in test [1] was determined as 3.1 nM. The EC50 in the test with NCI-H1299 is 65 nM.
